The record followed here is ChEMBL document CHEMBL1212873, “Inactivation of protein tyrosine phosphatases by oltipraz and other cancer chemopreventive 1,2-dithiole-3-thiones” (Bioorg Med Chem, 2010).

The source made the active and inactive calls. The calls are words filed in the database; no cut-off is given here.

Assay [1] concerns the target T1, Tyrosine-protein phosphatase non-receptor type 1 (Homo sapiens) (UniProt P18031).
T1 sequence (whole entry): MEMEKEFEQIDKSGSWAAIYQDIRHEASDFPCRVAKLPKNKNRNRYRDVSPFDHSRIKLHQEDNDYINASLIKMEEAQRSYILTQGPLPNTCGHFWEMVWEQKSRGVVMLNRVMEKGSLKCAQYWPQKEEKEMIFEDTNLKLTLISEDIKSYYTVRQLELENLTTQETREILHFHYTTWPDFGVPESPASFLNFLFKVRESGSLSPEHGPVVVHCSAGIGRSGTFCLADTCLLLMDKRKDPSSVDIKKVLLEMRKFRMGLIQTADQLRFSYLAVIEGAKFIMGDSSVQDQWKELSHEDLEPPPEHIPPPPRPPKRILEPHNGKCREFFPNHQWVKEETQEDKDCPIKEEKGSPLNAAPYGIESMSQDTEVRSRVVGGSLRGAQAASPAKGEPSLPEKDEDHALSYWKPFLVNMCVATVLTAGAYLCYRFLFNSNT
Briefly: Competitive inhibition of human PTP1B catalytic subunit assessed as enzyme inactivation at 25 uM after 15 mins by spectrophotometry. The method, boiled down:
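Thiol-free PTP1B (12.5 nM final) with compound at 25 µM and 20 mM pNPP in 50 mM Tris, 50 mM bis-Tris, 100 mM sodium acetate, 10 mM DETAPAC, 1% DMF, pH 7.2, 23 °C. Activity loss followed at 410 nm; apparent inactivation rate from first-order fit of progress curves; mean of three experiments.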

The target of assay [2] is T2, Tyrosine-protein phosphatase non-receptor type 11 (Homo sapiens) (UniProt Q06124).
T2 sequence (whole entry): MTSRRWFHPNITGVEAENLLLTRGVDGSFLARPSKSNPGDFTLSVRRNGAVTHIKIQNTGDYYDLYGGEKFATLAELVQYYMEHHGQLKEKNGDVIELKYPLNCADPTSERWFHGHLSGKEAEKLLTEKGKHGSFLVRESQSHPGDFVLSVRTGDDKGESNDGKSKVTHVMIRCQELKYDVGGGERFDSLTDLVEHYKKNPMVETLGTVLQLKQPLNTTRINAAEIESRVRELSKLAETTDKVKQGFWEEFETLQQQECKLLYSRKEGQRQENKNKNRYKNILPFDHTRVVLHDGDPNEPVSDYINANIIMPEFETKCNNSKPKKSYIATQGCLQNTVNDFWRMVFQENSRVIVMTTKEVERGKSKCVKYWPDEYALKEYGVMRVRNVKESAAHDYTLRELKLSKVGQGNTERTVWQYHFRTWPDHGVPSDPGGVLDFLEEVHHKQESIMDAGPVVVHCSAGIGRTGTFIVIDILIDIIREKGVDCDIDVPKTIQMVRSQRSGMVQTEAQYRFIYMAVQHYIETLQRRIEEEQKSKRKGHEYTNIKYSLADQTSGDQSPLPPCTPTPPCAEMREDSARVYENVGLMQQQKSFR
As to the kind of experiment: Irreversible inhibition of SHP2 at 10 to 50 uM in presence of 100 mM dithiothreitol.

Assay [3] concerns the target T1, Tyrosine-protein phosphatase non-receptor type 1 (Homo sapiens). The note with it: 50 uM.
The target is the same in assay [4]. Conditions: 2 to 50 uM.
For assay [5] the target is unchanged. Conditions: 2 to 50 uM. The source holds these as a separate data set.
For assay [6], the target named is T2, Tyrosine-protein phosphatase non-receptor type 11 (Homo sapiens). Conditions: 10 to 50 uM.
Assay [7] concerns the target T1, Tyrosine-protein phosphatase non-receptor type 1 (Homo sapiens). Conditions: 2 to 50 uM. The source holds these as a separate data set.
The target is the same in assay [8]. Conditions: 50 uM. This is another data set of the same source.
The target is the same in assay [9]. Conditions: 50 uM. The source holds these as a separate data set.
For assay [10] the target is unchanged. The note with it: 50 uM. This is another data set of the same source.
Assay [11] has the same target. Conditions: 2 to 50 uM. This is another data set of the same source.
For assay [12] the target is unchanged. The note with it: 2 to 50 uM. This is another data set of the same source.
The target of assay [13] is T2, Tyrosine-protein phosphatase non-receptor type 11 (Homo sapiens). Conditions: 10 to 50 uM. The source holds these as a separate data set.
For assay [14] the target is unchanged. Conditions: 10 to 50 uM. The source holds these as a separate data set.

`S=c1ccss1`: the inhibition entry in assay [1] is “Active”. In assay [2], the inhibition entry is “inactive”.
As for `Cc1c(-c2cnccn2)ssc1=S`, the inhibition in [3] is 50%; in assay [4], “tde”; in [8], 70%; in assay [9], > 97%. The inhibition result in [5], in [7], in [11], in [12], in assay [13] and in [1] was “Active” throughout. The inhibition result in assay [6], in [10] and in assay [14] was “inactive” in each case.
Take `COc1ccc(-c2cc(=S)ss2)cc1`: in assay [1], the inhibition entry is “Active”.

As a reminder, the inhibition is the change of the read-out against control, counted positive when it falls.
